Data reported in ChEMBL document CHEMBL2346534, “Design, synthesis and in vitro anti-proliferative activity of 4,6-quinazolinediamines as potent EGFR-TK inhibitors” (Eur J Med Chem, 2013).

Experiments:
M14 = assay: Cytotoxicity against human M14 cells assessed as cell growth at 10^-5 M after 48 hrs by SRB assay; format: functional; conditions: M14, 48 h, read-out: Activity
In short: (§1)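 NCI 60 single-dose screen at 10^-5 M. Cells in RPMI 1640 with 5% FBS and 2 mM L-glutamine, preincubated 24 h at 37 °C/5% CO2. Drug from DMSO stock, then 48 h exposure. TCA fixation, SRB staining, absorbance at 515 nm. Result given as percent growth of treated cells relative to untreated control.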

Malme-3M = assay: Cytotoxicity against human MALME-3M cells assessed as cell growth at 10^-5 M after 48 hrs by SRB assay; format: functional; conditions: read-out: Activity; in short: as §1
LOX IMVI = assay: Cytotoxicity against human LOXIMVI cells assessed as cell growth at 10^-5 M after 48 hrs by SRB assay; format: functional; conditions: read-out: Activity; in short: as §1
SNB-75 = assay: Cytotoxicity against human SNB75 cells assessed as cell growth at 10^-5 M after 48 hrs by SRB assay; format: functional; conditions: SNB-75, 48 h, read-out: Activity
In short: (§2)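 NCI 60-panel single-dose primary screen at 10^-5 M. Cells are grown in RPMI 1640 with 5% FBS and 2 mM L-glutamine and preincubated 24 h at 37 °C. Drug exposure is 48 h. Cells are TCA-fixed, stained with SRB and absorbance is read at 515 nm. Results are reported as percent growth of treated cells versus untreated controls, corrected using time-zero plates.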

SNB-19 = assay: Cytotoxicity against human SNB19 cells assessed as cell growth at 10^-5 M after 48 hrs by SRB assay; format: functional; conditions: SNB-19, 48 h, read-out: Activity; in short: as §2
SF-295 = assay: Cytotoxicity against human SF295 cells assessed as cell growth at 10^-5 M after 48 hrs by SRB assay; format: functional; conditions: SF-295, 48 h, read-out: Activity; in short: as §2
SF-268 = assay: Cytotoxicity against human SF268 cells assessed as cell growth at 10^-5 M after 48 hrs by SRB assay; format: functional; conditions: SF-268, 48 h, read-out: Activity; in short: as §2
SW-620 = assay: Cytotoxicity against human SW620 cells assessed as cell growth at 10^-5 M after 48 hrs by SRB assay; format: functional; conditions: SW-620, 48 h, read-out: Activity
In short: (§3)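 NCI primary single-dose screen at 10^-5 M. Cells grown in RPMI 1640 with 5% FBS and 2 mM L-glutamine, given 24 h before drug addition, then 48 h exposure at 37 °C, 5% CO2. Cells TCA-fixed, stained with SRB, read at 515 nm. Reported as percent growth of treated cells relative to untreated controls.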

KM12 = assay: Cytotoxicity against human KM12 cells assessed as cell growth at 10^-5 M after 48 hrs by SRB assay; format: functional; conditions: KM12, 48 h, read-out: Activity; in short: as §1
HT-29 = assay: Cytotoxicity against human HT-29 cells assessed as cell growth at 10^-5 M after 48 hrs by SRB assay; format: functional; conditions: HT-29, 48 h, read-out: Activity; in short: as §1
HCT-15 = assay: Cytotoxicity against human HCT15 cells assessed as cell growth at 10^-5 M after 48 hrs by SRB assay; format: functional; conditions: HCT-15, 48 h, read-out: Activity; in short: as §1
HCT-116 = assay: Cytotoxicity against human HCT116 cells assessed as cell growth at 10^-5 M after 48 hrs by SRB assay; format: functional; conditions: HCT-116, 48 h, read-out: Activity; in short: as §1
NCI-H522 = assay: Cytotoxicity against human NCI-H522 cells assessed as cell growth at 10^-5 M after 48 hrs by SRB assay; format: functional; conditions: NCI-H522, 48 h, read-out: Activity; in short: as §2
COLO 205 = assay: Cytotoxicity against human COLO205 cells assessed as cell growth at 10^-5 M after 48 hrs by SRB assay; format: functional; conditions: COLO 205, 48 h, read-out: Activity; in short: as §1
NCI-H322M = assay: Cytotoxicity against human NCI-H322M cells assessed as cell growth at 10^-5 M after 48 hrs by SRB assay; format: functional; conditions: read-out: Activity; in short: as §2
A549 = assay: Cytotoxicity against human A549 cells assessed as cell growth at 10^-5 M after 48 hrs by SRB assay; format: functional; conditions: A549, 48 h, read-out: Activity; in short: as §1
[1] = Cytotoxicity against human EKVX cells assessed as cell growth at 10^-5 M after 48 hrs by SRB assay; format: functional; conditions: read-out: Activity; in short: as §1
MOLT-4 = assay: Cytotoxicity against human MOLT4 cells assessed as cell growth at 10^-5 M after 48 hrs by SRB assay; format: functional; conditions: MOLT-4, 48 h, read-out: Activity; in short: as §2
HL-60(TB) = assay: Cytotoxicity against human HL-60(TB) cells assessed as cell growth at 10^-5 M after 48 hrs by SRB assay; format: functional; conditions: HL-60, 48 h, read-out: Activity
In short: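 NCI 60-panel single-dose screen. Cells were grown in RPMI 1640 with 5% FBS and 2 mM L-glutamine, preincubated 24 h, then exposed to compound at 10^-5 M (from DMSO stock) for 48 h at 37 °C, 5% CO2. Settled suspension cells were TCA-fixed and SRB-stained, with absorbance read at 515 nm. The value is percent growth of treated versus untreated control cells.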

T47D = assay: Cytotoxicity against human T47D cells assessed as cell growth at 10^-5 M after 48 hrs by SRB assay; format: functional; conditions: read-out: Activity; in short: as §3
BT-549 = assay: Cytotoxicity against human BT549 cells assessed as cell growth at 10^-5 M after 48 hrs by SRB assay; format: functional; conditions: BT-549, 48 h, read-out: Activity; in short: as §1
Hs-578T = assay: Cytotoxicity against human Hs578T cells assessed as cell growth at 10^-5 M after 48 hrs by SRB assay; format: functional; conditions: read-out: Activity; in short: as §1
DU-145 = assay: Cytotoxicity against human DU145 cells assessed as cell growth at 10^-5 M after 48 hrs by SRB assay; format: functional; conditions: DU-145, 48 h, read-out: Activity; in short: as §1
TK-10 = assay: Cytotoxicity against human TK10 cells assessed as cell growth at 10^-5 M after 48 hrs by SRB assay; format: functional; conditions: TK-10, 48 h, read-out: Activity; in short: as §3
RXF 393 = assay: Cytotoxicity against human RXF393 cells assessed as cell growth at 10^-5 M after 48 hrs by SRB assay; format: functional; conditions: RXF 393, 48 h, read-out: Activity; in short: as §2
ACHN = assay: Cytotoxicity against human ACHN cells assessed as cell growth at 10^-5 M after 48 hrs by SRB assay; format: functional; conditions: read-out: Activity; in short: as §1
CAKI-1 = assay: Cytotoxicity against human Caki1 cells assessed as cell growth at 10^-5 M after 48 hrs by SRB assay; format: functional; conditions: CAKI-1, 48 h, read-out: Activity; in short: as §1
SK-OV-3 = assay: Cytotoxicity against human SKOV3 cells assessed as cell growth at 10^-5 M after 48 hrs by SRB assay; format: functional; conditions: SK-OV-3, 48 h, read-out: Activity; in short: as §2
IGROV-1 = assay: Cytotoxicity against human IGROV1 cells assessed as cell growth at 10^-5 M after 48 hrs by SRB assay; format: functional; conditions: IGROV-1, 48 h, read-out: Activity; in short: as §1
UACC-257 = assay: Cytotoxicity against human UACC257 cells assessed as cell growth at 10^-5 M after 48 hrs by SRB assay; format: functional; conditions: UACC-257, 48 h, read-out: Activity; in short: as §3
[2] = biological target: Epidermal growth factor receptor (Homo sapiens, UniProt P00533); conditions: at 10 µM;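 note: EGFR tyrosine kinase activity on a poly(Glu,Tyr) substrate, read out by Kinase-Glo Plus luminescence after a 40 min reaction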
Epidermal growth factor receptor, sequence (P00533 whole entry): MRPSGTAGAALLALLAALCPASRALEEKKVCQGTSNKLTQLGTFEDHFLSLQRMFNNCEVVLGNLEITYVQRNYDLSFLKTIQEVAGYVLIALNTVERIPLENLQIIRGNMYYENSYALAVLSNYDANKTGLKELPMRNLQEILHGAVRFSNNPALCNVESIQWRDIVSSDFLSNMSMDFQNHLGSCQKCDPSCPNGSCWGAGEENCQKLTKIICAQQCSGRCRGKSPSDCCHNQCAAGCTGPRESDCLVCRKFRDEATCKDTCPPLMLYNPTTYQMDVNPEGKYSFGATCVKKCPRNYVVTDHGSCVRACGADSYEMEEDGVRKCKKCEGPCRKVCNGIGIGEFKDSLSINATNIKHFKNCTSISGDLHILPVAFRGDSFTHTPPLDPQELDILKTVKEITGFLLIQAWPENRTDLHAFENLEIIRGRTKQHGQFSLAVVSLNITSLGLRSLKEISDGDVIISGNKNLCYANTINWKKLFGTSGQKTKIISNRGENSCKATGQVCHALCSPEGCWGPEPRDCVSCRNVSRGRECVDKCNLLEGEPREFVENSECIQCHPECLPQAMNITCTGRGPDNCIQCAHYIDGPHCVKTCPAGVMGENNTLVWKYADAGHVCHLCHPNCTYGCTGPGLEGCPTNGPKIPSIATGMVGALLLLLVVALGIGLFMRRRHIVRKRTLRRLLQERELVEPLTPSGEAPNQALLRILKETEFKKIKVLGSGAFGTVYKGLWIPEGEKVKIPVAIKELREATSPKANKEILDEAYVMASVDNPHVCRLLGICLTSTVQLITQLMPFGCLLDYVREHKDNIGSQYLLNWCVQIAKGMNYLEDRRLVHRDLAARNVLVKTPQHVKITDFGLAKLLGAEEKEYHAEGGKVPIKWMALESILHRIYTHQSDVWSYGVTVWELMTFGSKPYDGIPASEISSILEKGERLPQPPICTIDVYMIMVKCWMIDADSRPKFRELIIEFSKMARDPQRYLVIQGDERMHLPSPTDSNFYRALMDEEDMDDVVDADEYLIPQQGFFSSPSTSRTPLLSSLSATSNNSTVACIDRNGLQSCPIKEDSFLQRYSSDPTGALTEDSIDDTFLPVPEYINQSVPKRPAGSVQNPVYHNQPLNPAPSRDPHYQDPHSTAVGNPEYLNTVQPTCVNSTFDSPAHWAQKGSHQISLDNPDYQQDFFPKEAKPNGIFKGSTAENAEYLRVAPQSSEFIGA

SMILES | growth at 10 µM (M14) | growth at 10 µM (Malme-3M) | growth at 10 µM (LOX IMVI) | growth at 10 µM (SNB-75) | growth at 10 µM (SNB-19) | growth at 10 µM (SF-295) | growth at 10 µM (SF-268) | growth at 10 µM (SW-620) | growth at 10 µM (KM12) | growth at 10 µM (HT-29) | growth at 10 µM (HCT-15) | growth at 10 µM (HCT-116) | growth at 10 µM (NCI-H522) | growth at 10 µM (COLO 205) | growth at 10 µM (NCI-H322M) | growth at 10 µM (A549) | growth at 10 µM [1] | growth at 10 µM (MOLT-4) | growth at 10 µM (HL-60(TB)) | growth at 10 µM (T47D) | other results
C#Cc1cccc(Nc2ncnc3ccc(N/C=C(\C#N)C(=O)OCC)cc23)c1 | 114% | 119% | 103% | 92.5% | 85.1% | 95.6% | 94.4% | 105% | 98.1% | 98% | 94.2% | 103% | 86.3% | 104% | 52.3% | 85.1% | 31.9% | 87.5% | 97.5% | 73.4% | growth at 10 µM (BT-549): 99.6%; growth at 10 µM (Hs-578T): 103%; growth at 10 µM (DU-145): 69.9%; growth at 10 µM (TK-10): 65.5%; growth at 10 µM (RXF 393): 92.9%; growth at 10 µM (ACHN): 63.1%; growth at 10 µM (CAKI-1): 56.1%; growth at 10 µM (SK-OV-3): 97%; growth at 10 µM (IGROV-1): 77.4%; growth at 10 µM (UACC-257): 99.8%; inhibition [2]: 95%
NC(=O)Nc1ccc2ncnc(Nc3cccc(O)c3)c2c1 | 102% | 121% | 101% | 102% | 93.1% | 98.1% | 85.4% | 99.1% | 96.1% | 106% | 108% | 109% | 102% | 94.7% | 83.5% | 93.5% | 82.6% | 98.8% | 105% | 76.6% | growth at 10 µM (BT-549): 108%; growth at 10 µM (Hs-578T): 105%; growth at 10 µM (DU-145): 90.4%; growth at 10 µM (TK-10): 103%; growth at 10 µM (RXF 393): 111%; growth at 10 µM (ACHN): 103%; growth at 10 µM (CAKI-1): 84.8%; growth at 10 µM (SK-OV-3): 87.5%; growth at 10 µM (IGROV-1): 107%; growth at 10 µM (UACC-257): 99.8%; inhibition [2]: 100%
CCOC(=O)/C(C#N)=C\Nc1ccc2ncnc(Nc3ccccc3Cl)c2c1 | 119% | 156% | 93% | 87.2% | 94.5% | 102% | 106% | 116% | 88.5% | 100% | 99% | 113% | 107% | 110% | 47% | 82.4% | 39% | 86.2% | 95.3% | 77.6% | growth at 10 µM (BT-549): 112%; growth at 10 µM (Hs-578T): 91%; growth at 10 µM (DU-145): 62.1%; growth at 10 µM (TK-10): 53%; growth at 10 µM (RXF 393): 91.7%; growth at 10 µM (ACHN): 68.7%; growth at 10 µM (CAKI-1): 45%; growth at 10 µM (SK-OV-3): 107%; growth at 10 µM (IGROV-1): 79.7%; growth at 10 µM (UACC-257): 120%; inhibition [2]: 94%
